Here are results for 36 molecules from ChEMBL document CHEMBL3616456, “Potential of aryl-urea-benzofuranylthiazoles hybrids as multitasking agents in Alzheimer's disease” (Eur J Med Chem, 2015).

One series concerns the target Acetylcholinesterase (Electrophorus electricus, UniProt O42275). Nature of the series: Inhibition of electric eel acetylcholinesterase using acetylthiocholine iodide as substrate preincubated for 15 mins followed by substrate addition by Ellman's method.
Series [1] can be described thus: Antioxidant activity assessed as cupric reducing antioxidant capacity measured after 1 hr. It counts as physicochemical.
The nature of series [2]: Antioxidant activity assessed as ABTS cation radical scavenging activity measured after 6 mins.
Series [3] in a line: Selectivity index, ratio of IC50 for horse serum butyrylcholinesterase to IC50 for electric eel acetylcholinesterase.
A further series concerns the target Cholinesterase (Equus caballus, UniProt P81908). Briefly: Inhibition of horse serum butyrylcholinesterase using butyrylthiocholine iodide as substrate preincubated for 15 mins followed by substrate addition by Ellman's method. Put shortly: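 Enzyme in 100 mM phosphate buffer pH 8.0 with sample (n-propanol as solvent and control) preincubated 15 min at 25°C. Reaction started with butyrylthiocholine iodide (0.79 mM solution) plus DTNB. Thiolate-DTNB yellow product followed at 412 nm. IC50 taken from inhibition (%) curves at five concentrations: 12.5, 25, 50, 100 and 200 µM.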
(In general: Ellman's reagent forms a yellow product with free thiols.)

Sequence of Cholinesterase (P81908 whole entry): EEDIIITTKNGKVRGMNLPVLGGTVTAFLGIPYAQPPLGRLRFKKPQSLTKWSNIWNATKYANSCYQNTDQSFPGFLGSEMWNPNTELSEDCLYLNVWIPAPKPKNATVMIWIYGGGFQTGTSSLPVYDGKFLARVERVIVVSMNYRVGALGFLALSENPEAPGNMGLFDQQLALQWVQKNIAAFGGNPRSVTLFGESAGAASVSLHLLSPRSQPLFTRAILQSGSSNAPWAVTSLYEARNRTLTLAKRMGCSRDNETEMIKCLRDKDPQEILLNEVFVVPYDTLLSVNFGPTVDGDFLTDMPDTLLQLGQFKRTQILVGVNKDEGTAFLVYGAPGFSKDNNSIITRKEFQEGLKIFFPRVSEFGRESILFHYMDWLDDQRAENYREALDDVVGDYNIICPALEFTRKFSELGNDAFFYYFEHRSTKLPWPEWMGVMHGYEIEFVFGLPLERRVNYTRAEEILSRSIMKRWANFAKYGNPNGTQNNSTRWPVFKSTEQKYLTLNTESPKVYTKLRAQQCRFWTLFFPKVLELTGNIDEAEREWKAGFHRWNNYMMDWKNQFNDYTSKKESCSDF
Sequence of Acetylcholinesterase (O42275 whole entry): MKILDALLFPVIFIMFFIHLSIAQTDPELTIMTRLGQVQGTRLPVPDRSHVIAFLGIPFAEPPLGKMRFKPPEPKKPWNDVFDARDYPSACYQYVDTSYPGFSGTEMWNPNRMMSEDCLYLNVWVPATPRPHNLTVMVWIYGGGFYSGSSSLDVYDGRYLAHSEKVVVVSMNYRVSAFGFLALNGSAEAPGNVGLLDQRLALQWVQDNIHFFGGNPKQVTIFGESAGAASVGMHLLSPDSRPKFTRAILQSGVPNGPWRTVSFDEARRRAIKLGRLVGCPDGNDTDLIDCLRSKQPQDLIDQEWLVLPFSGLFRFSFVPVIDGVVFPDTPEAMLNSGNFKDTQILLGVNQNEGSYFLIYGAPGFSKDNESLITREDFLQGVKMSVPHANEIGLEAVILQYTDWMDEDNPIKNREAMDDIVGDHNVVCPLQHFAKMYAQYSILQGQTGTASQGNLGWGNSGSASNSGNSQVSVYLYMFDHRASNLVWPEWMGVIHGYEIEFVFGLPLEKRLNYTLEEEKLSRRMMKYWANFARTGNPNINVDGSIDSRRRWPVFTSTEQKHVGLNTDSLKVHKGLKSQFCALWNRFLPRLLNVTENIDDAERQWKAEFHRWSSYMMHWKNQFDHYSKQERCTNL

In general, IC50 refers to the concentration needed to halve the response being measured. For the molecule `COc1ccc(NC(=O)Nc2nc(-c3cc4cc([N+](=O)[O-])ccc4o3)cs2)cc1`, the IC50 at Acetylcholinesterase was 34.1 µM; in series [2] (ABTS cation radical), 121 µM; against Cholinesterase, 49.2 µM. Further, the A0.5 in series [1] is over 200 µM. Further, the Ratio IC50 in series [3] amounted to 1.44.
The matching figures for `O=C(Nc1ccc(I)cc1)Nc1nc(-c2cc3ccccc3o2)cs1`: 21.4 µM, 62 µM, 41.3 µM, 133 µM and 1.93.
On to `O=C(Nc1cccc(F)c1)Nc1nc(-c2cc3ccccc3o2)cs1`, for which the concentration for half-maximal inhibition (IC50) was found to be 49 µM against Acetylcholinesterase, 4.52 µM in series [2] (ABTS cation radical) and 18 µM against Cholinesterase. The A0.5 in series [1] was 126.52 µM. Further, the Ratio IC50 in series [3] was determined as 0.37.
Regarding `O=C(Nc1cccc([N+](=O)[O-])c1)Nc1nc(-c2cc3ccccc3o2)cs1`, the values for the IC50 (at Acetylcholinesterase; in series [2]; at Cholinesterase) were 41.2 µM, 1.26 µM and 26.8 µM, respectively. Besides, the A0.5 in series [1] is over 200 µM. In addition, the Ratio IC50 in series [3] was 0.65.
Turning to `O=C(Nc1nc(-c2cc3cc(Br)ccc3o2)cs1)Nc1ccccc1F`, the figures for the IC50 (at Acetylcholinesterase; in series [2] (ABTS cation radical); against Cholinesterase) were 3.85 µM, over 200 µM and 9.25 µM, respectively. Also, the A0.5 in series [1] is over 200 µM. The Ratio IC50 in series [3] is 2.4.
For `O=C(Nc1ccc(I)cc1)Nc1nc(-c2cc3cc(Br)ccc3o2)cs1`, the IC50 was 6.42 µM on Acetylcholinesterase, over 200 µM in series [2] (ABTS cation radical) and 43.6 µM against Cholinesterase. Moreover, in series [1], the A0.5 was over 200 µM. The Ratio IC50 in series [3] came out at 6.8.
With `O=C(Nc1cccc([N+](=O)[O-])c1)Nc1nc(-c2cc3cc(Br)ccc3o2)cs1`, the values for the IC50 (on Acetylcholinesterase; in series [2] (ABTS cation radical); against Cholinesterase) were 17.4 µM, 159 µM and 79 µM, respectively. Moreover, the A0.5 in series [1] is over 200 µM. Moreover, in series [3], the Ratio IC50 was found to be 4.53.
As to `COc1ccc(NC(=O)Nc2nc(-c3cc4cc(Br)ccc4o3)cs2)cc1`, the values for the IC50 (at Acetylcholinesterase; in series [2] (ABTS cation radical); against Cholinesterase) were 32.8 µM, over 200 µM and 31 µM, respectively. The A0.5 in series [1] was over 200 µM. Also, the Ratio IC50 in series [3] was 0.95.
`O=C(Nc1ccc(Cl)c(Cl)c1)Nc1nc(-c2cc3ccccc3o2)cs1`: the results for the IC50 (against Acetylcholinesterase; in series [2] (ABTS cation radical); against Cholinesterase) were 52 µM, over 200 µM and 75.6 µM, respectively. In addition, the A0.5 in series [1] was over 200 µM. Also, the Ratio IC50 in series [3] amounted to 1.45.
With `O=C(Nc1ccc(Cl)cc1)Nc1nc(-c2cc3ccccc3o2)cs1`, the half-inhibitory concentration (IC50) against Acetylcholinesterase amounted to 42.6 µM; in series [2] (ABTS cation radical), 11.2 µM; at Cholinesterase, 38.6 µM. Further, in series [1], the A0.5 is over 200 µM. Further, the Ratio IC50 in series [3] worked out at 0.91.
The matching figures for `Cc1ccc(NC(=O)Nc2nc(-c3cc4cc(Br)ccc4o3)cs2)cc1`: 32.5 µM, over 200 µM, 5.65 µM, over 200 µM and 0.17.
On the same counts, the results for `O=C(Nc1ccc([N+](=O)[O-])cc1)Nc1nc(-c2cc3cc([N+](=O)[O-])ccc3o2)cs1` are 25.2 µM, 100 µM, 25.6 µM, over 200 µM and 1.02.
The matching figures for `O=C(Nc1ccccc1)Nc1nc(-c2cc3cc([N+](=O)[O-])ccc3o2)cs1`: 4.42 µM, 183 µM, 2.26 µM, over 200 µM and 0.51.
`O=C(Nc1ccc(F)cc1)Nc1nc(-c2cc3cc(Br)ccc3o2)cs1`: the IC50 was 35.6 µM on Acetylcholinesterase, over 200 µM in series [2] (ABTS cation radical) and 64.3 µM against Cholinesterase. Besides, the A0.5 in series [1] came to 146.78 µM. Further, in series [3], the Ratio IC50 amounted to 1.81.
On the same counts, the results for `COc1ccccc1NC(=O)Nc1nc(-c2cc3cc(Br)ccc3o2)cs1` are 78.8 µM, 77.2 µM, 154 µM, 92.68 µM and 1.95.
Turning to `O=C(Nc1ccc(Br)cc1)Nc1nc(-c2cc3cc(Br)ccc3o2)cs1`, the IC50 against Acetylcholinesterase is 11.9 µM; in series [2] (ABTS cation radical), over 200 µM; against Cholinesterase it was 35.8 µM. Besides, in series [1], the A0.5 is over 200 µM. Further, in series [3], the Ratio IC50 is 3.
Take `O=C(Nc1ccc(Cl)cc1)Nc1nc(-c2cc3cc([N+](=O)[O-])ccc3o2)cs1`: the IC50 on Acetylcholinesterase was determined as 30.6 µM; in series [2] (ABTS cation radical) it was 117 µM; against Cholinesterase it was 26.6 µM. The A0.5 in series [1] was over 200 µM. For the same molecule, the Ratio IC50 in series [3] was determined as 0.87.
The matching figures for `O=C(Nc1ccccc1)Nc1nc(-c2cc3ccccc3o2)cs1`: 24.7 µM, 28.2 µM, 21.3 µM, 132 µM and 0.86.
The matching figures for `O=C(Nc1ccccc1)Nc1nc(-c2cc3cc(Br)ccc3o2)cs1`: 23.3 µM, over 200 µM, 35 µM, over 200 µM and 1.5.
The matching figures for `COc1cccc(NC(=O)Nc2nc(-c3cc4cc(Br)ccc4o3)cs2)c1`: 29.4 µM, over 200 µM, 13.9 µM, over 200 µM and 0.47.
For the molecule `O=c1c(O)c(-c2ccc(O)c(O)c2)oc2cc(O)cc(O)c12` [QUERCETIN], the A0.5 in series [1] amounted to 1.45 µM. Besides, the IC50 in series [2] (ABTS cation radical) was found to be 1.18 µM.
As to `O=C(Nc1cccc(Cl)c1)Nc1nc(-c2cc3cc(Br)ccc3o2)cs1`, the IC50 at Acetylcholinesterase was 7.93 µM; in series [2] (ABTS cation radical), over 200 µM; at Cholinesterase, 26.3 µM. Besides, the A0.5 in series [1] was over 200 µM. In addition, in series [3], the Ratio IC50 is 3.32.
On to `O=C(Nc1nc(-c2cc3cc(Br)ccc3o2)cs1)Nc1ccccc1[N+](=O)[O-]`, for which the IC50 at Acetylcholinesterase worked out at 8.82 µM; in series [2] (ABTS cation radical) it was 166 µM; against Cholinesterase, 5.12 µM. The A0.5 in series [1] came to 122.22 µM. For the same molecule, the Ratio IC50 in series [3] is 0.58.
The matching figures for `O=C(Nc1ccc(F)cc1)Nc1nc(-c2cc3ccccc3o2)cs1`: 55 µM, 1.13 µM, 7.45 µM, 110.31 µM and 0.14.
On the same counts, the results for `O=C(Nc1ccc([N+](=O)[O-])cc1)Nc1nc(-c2cc3ccccc3o2)cs1` are 5.23 µM, 19.3 µM, 3.44 µM, over 200 µM and 0.66.
On the same counts, the results for `O=C(Nc1nc(-c2cc3ccccc3o2)cs1)Nc1ccccc1[N+](=O)[O-]` are 41.9 µM, 20.3 µM, 79.9 µM, 100.33 µM and 1.91.
As for `O=C(Nc1ccc(Br)cc1)Nc1nc(-c2cc3ccccc3o2)cs1`, the IC50 on Acetylcholinesterase is 32.8 µM; in series [2] (ABTS cation radical), over 200 µM; at Cholinesterase, 55.2 µM. Moreover, the A0.5 in series [1] is over 200 µM. Besides, in series [3], the Ratio IC50 came out at 1.68.
On to `O=C(Nc1cccc(Cl)c1)Nc1nc(-c2cc3ccccc3o2)cs1`, for which the IC50 against Acetylcholinesterase turned out to be 9.67 µM; in series [2] (ABTS cation radical) it was 14.1 µM; on Cholinesterase, 21.5 µM. Moreover, the A0.5 in series [1] is over 200 µM. Besides, in series [3], the Ratio IC50 worked out at 2.22.
Regarding `O=C(Nc1ccc(F)cc1)Nc1nc(-c2cc3cc([N+](=O)[O-])ccc3o2)cs1`, the IC50 against Acetylcholinesterase worked out at 41.1 µM; in series [2] (ABTS cation radical) it was 123 µM; against Cholinesterase, 47.6 µM. Further, in series [1], the A0.5 is over 200 µM. For the same molecule, in series [3], the Ratio IC50 is 1.16.
The matching figures for `O=C(Nc1ccc([N+](=O)[O-])cc1)Nc1nc(-c2cc3cc(Br)ccc3o2)cs1`: 4.78 µM, over 200 µM, 3.12 µM, 120.74 µM and 0.65.
On the same counts, the results for `COc1ccccc1NC(=O)Nc1nc(-c2cc3ccccc3o2)cs1` are 61 µM, 47.4 µM, 81.3 µM, over 200 µM and 1.33.
As to `O=C(Nc1ccc(Br)cc1)Nc1nc(-c2cc3cc([N+](=O)[O-])ccc3o2)cs1`, the IC50 on Acetylcholinesterase was determined as 28.2 µM; in series [2] (ABTS cation radical) it was 194 µM; against Cholinesterase it was 34.5 µM. Also, the A0.5 in series [1] was over 200 µM. Further, in series [3], the Ratio IC50 worked out at 1.22.
With `COc1cccc(NC(=O)Nc2nc(-c3cc4ccccc4o3)cs2)c1`, the IC50 is 48.9 µM against Acetylcholinesterase, 0.2 µM in series [2] (ABTS cation radical) and 59.6 µM on Cholinesterase. Moreover, the A0.5 in series [1] turned out to be 104.46 µM. For the same molecule, the Ratio IC50 in series [3] worked out at 1.22.
The matching figures for `Cc1ccc(NC(=O)Nc2nc(-c3cc4ccccc4o3)cs2)cc1`: 10.4 µM, 0.5 µM, 56.3 µM, 192.91 µM and 5.41.
The matching figures for `O=C(Nc1nc(-c2cc3ccccc3o2)cs1)Nc1ccccc1F`: 30.9 µM, 2.63 µM, 41.7 µM, 102.43 µM and 1.35.
Turning to `COc1ccc(NC(=O)Nc2nc(-c3cc4ccccc4o3)cs2)cc1`, the figures for the IC50 (against Acetylcholinesterase; in series [2] (ABTS cation radical); against Cholinesterase) were 52.5 µM, 17.4 µM and 74.3 µM, respectively. For the same molecule, the A0.5 in series [1] was 146.34 µM. For the same molecule, the Ratio IC50 in series [3] came out at 1.42.
